Data reported in article PMC12690603 (Chemical Science, 2025).
Non-standard residues stand in square brackets, D forms with d. No end group written: not given here. βAla = NCCC(=O)O

What was measured:
Assay type in all cases: biochemical
[1] = biological target: T1, human SETD7 (Homo sapiens, UniProt Q8WTS6); assay: SETD7-catalysed methylation of H3 peptides, conversion by MALDI-TOF MS; settings: SAM 30 µM; for methylation by SETD7 (conversion to methylated product): 13-mer peptide 10 µM, MALDI-TOF MS; for methylation by SETD7 in time-course: within 30 min
T1 sequence (Q8WTS6 1-366): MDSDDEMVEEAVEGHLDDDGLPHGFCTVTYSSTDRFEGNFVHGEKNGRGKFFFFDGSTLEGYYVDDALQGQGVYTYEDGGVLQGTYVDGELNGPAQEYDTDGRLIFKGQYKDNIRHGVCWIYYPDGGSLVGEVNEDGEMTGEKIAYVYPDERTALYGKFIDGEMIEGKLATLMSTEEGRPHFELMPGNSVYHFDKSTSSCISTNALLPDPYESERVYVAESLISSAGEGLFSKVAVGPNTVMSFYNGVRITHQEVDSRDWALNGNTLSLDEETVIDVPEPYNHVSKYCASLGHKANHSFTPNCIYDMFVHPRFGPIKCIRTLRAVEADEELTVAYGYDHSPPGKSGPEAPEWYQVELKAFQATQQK
In short: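 Recombinant human SETD7 (100 nM, 500 nM or 1 µM) was incubated with stapled or linear H3 peptide (10 µM) and SAM (30 µM) in 50 mM HEPES, 0.1 mM EDTA, 1 mM DTT, pH 8, at 37 °C with shaking at 750 rpm. Reactions were quenched with 10% (v/v) TFA at set times. Methylation (+14 Da) was measured by MALDI-TOF MS. % conversion came from peak areas. n = 2, standard deviations.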

[2] = tested on: human SETD1A; assay: SETD1A-catalysed methylation of 21-mer H3 peptides; settings: 21-mer peptide 2 µM, SETD1A 1 µM, SAM 100 µM, pH 8.6, 37 °C, 3 h, n = 2
[3] = biological target: T1, human SETD7; assay: Steady-state kinetics of SETD7-catalysed methylation; settings: for K m / k cat: peptide 1–150 µM, SETD7 50–300 nM, 10 or 20 min, MALDI-TOF MS, mean ± SD, SD; for K m / k cat / k cat/Km: SAM 30 µM, 37 °C, n = 3; for fold increase of kcat/Km compared to linear H3K4 (1): steady-state kinetics, relative to peptide 1; for k cat/Km: steady-state
In short: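 Recombinant human SETD7 (50–300 nM) added to start reactions containing H3 peptide (1–150 µM series) and SAM (30 µM). Incubated at 37 °C for 10 or 20 min with shaking, then quenched. MALDI-TOF MS was the read-out, with % methylation from integrated […] peak areas. Three independent experiments, SD. kcat/Km values were compared with the linear H3K4 reference peptide.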

[4] = SETD7 500 nM, 50 mM HEPES, 0.1 mM EDTA, 1 mM DTT, pH 8.0, 37 °C, 1 h, n = 2
[5] = SETD7 100 nM, peptide 10 µM, 37 °C, n = 2

K m [3] [µM] | k cat [3] [s⁻¹] | fold increase of kcat/Km compared to linear H3K4 (1) [3] [fold] | k cat/Km [3] [M⁻¹ s⁻¹] | methylation by SETD7 (conversion to methylated product) ([1]; SETD7 100 nM, 37 °C, 1 h) [%] | methylation by SETD7 (conversion to methylated product) ([1]; SETD7 1 µM, 37 °C, 3 h) [%] | Substance | further results
61.6 ± 12.6 | 0.014 ± 0.0013 | – | 233 | – | – | ARTKQTARKSTGG [Peptide 1, reference compound] | methylation/turnover in time-course at low enzyme concentration (in words) ([1]; SETD7 100 nM, peptide 10 µM, 37 °C, time-course): lack of H3K4 (1) methylation; methylation by SETD7 (conversion to methylated product) [1, 4]: ~56%
36.2 ± 7.54 | 0.0598 ± 0.0065 | 7 | 1650 | – | ~95 | AzaRTKQPraARKSTGG (sidechain bridge or staple) [Peptide 3] | –
– | – | – | – | – | ~86 | CRTKQCARKSTGG (also: sidechain bridge or staple (positions not given here)) [Peptide 2] | –
1.84 ± 0.27 | 0.046 ± 0.00283 | 110 | 25000 | ~96 | – | GRTKQEARKSTGG (also: sidechain bridge or staple (positions not given here)) [Peptide 7] | methylation by SETD7 in time-course [1, 5]: ~90%
– | – | – | – | – | ~11 | GRTKQTERKSTGG (also: sidechain bridge or staple (positions not given here)) [Peptide 15] | –
– | – | – | – | – | ~75 | RTKQEARKSTGG (also: sidechain bridge or staple (positions not given here)) [Peptide 12] | –
17.7 ± 3.15 | 0.0495 ± 0.00317 | 12 | 2830 | ~48 | – | [βAla]RTKQEARKSTGG (also: sidechain bridge or staple (positions not given here)) [Peptide 11] | –

Continued, substance first:

Substance | K m [3] [µM] | k cat [3] [s⁻¹] | fold increase of kcat/Km compared to linear H3K4 (1) [3] [fold] | k cat/Km [3] [M⁻¹ s⁻¹] | methylation by SETD7 (conversion to methylated product) ([1]; SETD7 100 nM, 37 °C, 1 h) [%] | methylation by SETD7 (conversion to methylated product) ([1]; SETD7 1 µM, 37 °C, 3 h) [%] | further results
21-mer H3K4: longer linear H3K4 substrate peptide, residues 1–21 [reference compound] | – | – | – | – | – | – | methylation by SETD7 ([1]; 21-mer peptide (residues 1–21) 10 µM, SETD7 500 nM, 37 °C, 3 h, n = 2): ~88%; dimethylated product by SETD1A [2]: ~9%
ARTKQDARKSTGG (also: sidechain bridge or staple (positions not given here)) [Peptide 5] | 12.5 ± 2.77 | 0.031 ± 0.00233 | 10 | 2500 | ~10 | – | methylation by SETD7 (conversion to methylated product) [1, 4]: fully converted to methylated product
ARTKQEARKSTGG (also: sidechain bridge or staple (positions not given here)) [Peptide 4] | – | – | – | – | – | – | methylation by SETD7 (conversion to methylated product) [1, 4]: ~63%
D-ARTKQEARKSTGG (sidechain bridge or staple) [Peptide 6] | 10.4 ± 1.88 | 0.23 ± 0.014 | 97 | 22200 | ~89 | – | methylation by SETD7 in time-course [1, 5]: ~90%
FRTKQEARKSTGG (also: sidechain bridge or staple (positions not given here)) [Peptide 9] | 34.6 ± 9.78 | 0.0493 ± 0.00517 | 6 | 1430 | ~62 | – | –
GGRTKQEARKSTGG (also: sidechain bridge or staple (positions not given here)) [Peptide 13] | – | – | – | – | – | ~91 | –
GRTKETARKSTGG (also: sidechain bridge or staple (positions not given here)) [Peptide 14] | – | – | – | – | – | < 5 | –
GRTKQEARKSTGG [Peptide 16] | – | – | – | – | – | ~40 | –
VRTKQEARKSTGG (also: sidechain bridge or staple (positions not given here)) [Peptide 8] | 34.1 ± 7.76 | 0.0423 ± 0.00433 | 5 | 1230 | ~64 | – | –
